Published values of several laboratories.
Compare with care: the assays were run in different laboratories.
Target: MAP kinase-activated protein kinase 3 (MAPKAPK3, Homo sapiens, UniProt Q16644)

`O=C(Nc1cnn(-c2csc(C(=O)NC3COC3)c2)c1)Nc1ccccc1Cl` has a remaining activity of 83.5% (enzyme activity; inhibitor; 5 µM).
With `N#CCCc1ccc2c(c1)-c1[nH]c3ccc([N+](=O)[O-])cc3c1CC(=O)N2` the remaining signal was 96.8% (cell-free assay; 0.5 µM).
The remaining activity of `CC(C)(O)[C@H]1CC[C@H](Nc2ccc3ncc(-c4cccc(C(F)(F)F)c4)n3n2)CC1` is reported as 103% (enzyme activity; inhibitor; 1 µM).
For `CCN(CC)CCNC(=O)c1c(C)[nH]c(/C=C2\C(=O)Nc3ccc(F)cc32)c1C`, the inhibition was -10% (enzyme activity; inhibitor; 0.3 µM).
`Cc1cc(NC(=O)c2cccc3cc(-c4cccc5[nH]nc(N)c45)ccc23)ccc1F` gave an activity vs control of 96% (enzyme activity; inhibitor; 0.1 µM).
The inhibition of `CCCS(=O)(=O)Nc1ccc(F)c(C(=O)c2c[nH]c3ncc(-c4ccc(Cl)cc4)cc23)c1F` is reported as < 10% (enzyme activity; inhibitor; 1 µM).
With `CC(C)(C)c1nc(-c2cccc(NS(=O)(=O)c3c(F)cccc3F)c2F)c(-c2ccnc(N)n2)s1` the remaining activity was 92% (enzyme activity; inhibitor; radiometric; 1 µM).
With `Cc1ccc(Nc2nccc(N(C)c3ccc4c(C)n(C)nc4c3)n2)cc1S(N)(=O)=O` the inhibition was -3% (enzyme activity; inhibitor; 10 µM).
`CN1CC(Oc2cnc(C#N)cc2-c2ccn3nc(NC(=O)C4CC4)cc3c2)C1` has an inhibition of -1% (enzyme activity; inhibitor; 1 µM).
`COc1cc(Nc2cnc(C#N)c(O[C@H](C)CN(C)C)n2)ncc1-c1cnn(C)c1` gave a remaining activity of 96% (enzyme activity; inhibitor; radiometric; 1 µM).
With `CNC(=O)c1cc(Oc2ccc(NC(=O)Nc3ccc(Cl)c(C(F)(F)F)c3)cc2)ccn1` the inhibition was -5% (enzyme activity; inhibitor; 10 µM).
For `FC(F)(F)Oc1cccc(-c2cnc3ccc(-c4ccncc4)nn23)c1`, the activity vs control was 107% (enzyme activity; inhibitor; radiometric; 1 µM).
The inhibition of `COc1cc2ncnc(Nc3ccc(Oc4ccccc4)cc3C)c2cc1OC` is reported as 0% (enzyme activity; inhibitor; 1 µM).
`CC/C(=N\NC(=O)NCc1cccc(O)c1)c1ccc(O)c(C)c1O` has an inhibition of -6% (enzyme activity; inhibitor; 0.1 µM).
With `COc1cccc2c(NCc3ccccc3)nc(-n3c(N)nc4ccccc43)nc12` the inhibition was -7.4% (target engagement in cells; inhibitor; chemoproteomics; 20 mM).
`CCCOc1ccc(OC)c(F)c1C(=O)c1ccc(C(=O)N[C@@H]2CNC[C@H]2NC(=O)c2ccc3[nH]ncc3c2)cc1` gave a remaining activity of 68% (enzyme activity; inhibitor; 10 µM).
The remaining activity of `FC(F)c1nc2ccccc2n1-c1nc(N2CCOCC2)nc(N2CCOCC2)n1` is reported as 97% (enzyme activity; inhibitor; 10 µM).
With `c1ccc(CNc2nc(N3CCOc4ccccc43)nc3c2CCCC3)cc1` the inhibition was -11.1% (target engagement in cells; inhibitor; chemoproteomics; 20 mM).
